Tests used:
[1] = Antimigratory activity against human Gli4 cells on matrix containing vitronectin after 24 hrs by 2-D migration assay; type: functional, cell-based
In short: (§1)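 Boyden chamber 2D migration toward serum over 24 h on fibronectin, vitronectin or laminin matrix. Cells in DMEM with 0.1% BSA in the upper compartment with or without compound; 10% FCS medium below. Gli4/Gli7 taken from neurosphere cultures. Migrated cells methanol-fixed, crystal violet stained, counted at ×200. Ki from Hill equation fit; ≥3 independent experiments, each point in quadruplicate.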

A-431 = assay: Antiproliferative activity against human A431 cells after 48 to 72 hrs by MTT assay; type: functional, cell-based
In short: (§2)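 MTT assay read 48 and 72 h after compound addition. Cell lines grown in DMEM with 10% heat-inactivated FCS, 2 mM L-glutamine, 1 mM sodium pyruvate; GBM stem cells grown as nonadherent neurospheres. IC50 by Hill equation fit; ≥3 independent experiments, each point repeated six times.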

[2] = Antiproliferative activity against human Caco2 cells after 48 to 72 hrs by MTT assay; type: functional, cell-based; conditions: Caco-2; in short: as §2
MDA-MB-231 = assay: Antiproliferative activity against human MDA-MB-231 cells after 48 to 72 hrs by MTT assay; type: functional, cell-based; in short: as §2
MDA-MB-435 = assay: Antiproliferative activity against human MDA-MB-435 cells after 48 to 72 hrs by MTT assay; type: functional, cell-based; in short: as §2
[3] = Antiproliferative activity against human HuH7 cells after 48 to 72 hrs by MTT assay; type: functional, cell-based; conditions: Huh-7; in short: as §2
[4] = Antiproliferative activity against mouse B16F10 cells after 48 to 72 hrs by MTT assay; type: functional, cell-based; conditions: B16-F10; in short: as §2
DU-145 = assay: Antiproliferative activity against human DU145 cells after 48 to 72 hrs by MTT assay; type: functional, cell-based; in short: as §2
C6 [5] = assay: Antiproliferative activity against rat C6 cells after 48 to 72 hrs by MTT assay; type: functional, cell-based; in short: as §2
SNB-75 [6] = assay: Antiproliferative activity against human SNB75 cells after 48 to 72 hrs by MTT assay; type: functional, cell-based; in short: as §2
[7] = Antiproliferative activity against human Gli7 cells after 48 to 72 hrs by MTT assay; type: functional, cell-based; in short: as §2
[8] = Antimigratory activity against human Gli4 cells on matrix containing fibronectin after 24 hrs by 2-D migration assay; type: functional, cell-based; in short: as §1
[9] = Antimigratory activity against human Gli7 cells on matrix containing fibronectin after 24 hrs by 2-D migration assay; type: functional, cell-based; in short: as §1
SNB-75 [10] = assay: Antimigratory activity against human SNB75 cells on matrix containing fibronectin after 24 hrs by 2-D migration assay; type: functional, cell-based; in short: as §1
C6 [11] = assay: Antimigratory activity against rat C6 cells on matrix containing fibronectin after 24 hrs by 2-D migration assay; type: functional, cell-based; in short: as §1
[12] = Antimigratory activity against human Gli7 cells on matrix containing vitronectin after 24 hrs by 2-D migration assay; type: functional, cell-based; in short: as §1
SNB-75 [13] = assay: Antimigratory activity against human SNB75 cells on matrix containing vitronectin after 24 hrs by 2-D migration assay; type: functional, cell-based; in short: as §1
C6 [14] = assay: Antimigratory activity against rat C6 cells on matrix containing vitronectin after 24 hrs by 2-D migration assay; type: functional, cell-based; in short: as §1
[15] = Antimigratory activity against human Gli4 cells on matrix containing laminin after 24 hrs by 2-D migration assay; type: functional, cell-based; in short: as §1
[16] = Antimigratory activity against human Gli7 cells on matrix containing laminin after 24 hrs by 2-D migration assay; type: functional, cell-based; in short: as §1
SNB-75 [17] = assay: Antimigratory activity against human SNB75 cells on matrix containing laminin after 24 hrs by 2-D migration assay; type: functional, cell-based; in short: as §1
C6 [18] = assay: Antimigratory activity against rat C6 cells on matrix containing laminin after 24 hrs by 2-D migration assay; type: functional, cell-based; in short: as §1
[19] = Antiinvasive activity against human Gli4 cells after 48 hrs by matrigel assay; type: functional, cell-based
[20] = Antiinvasive activity against human Gli7 cells after 48 hrs by matrigel assay; type: functional, cell-based
[21] = Cytotoxicity against mouse astrocytes at 100 uM by MTT assay; type: cell-based; conditions: astrocyte
In short: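 Primary astrocytes from day-2 newborn mouse cortex, kept 21 days (nonproliferative, GFAP-positive), exposed to compound up to 100 μM; viability by MTT assay.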

[22] = Cytotoxicity against rat cortical neurons at 100 uM using propidium iodide by flow cytometry; conditions: cortical neurone
[23] = Cytotoxicity against rat cortical neurons at 100 uM by MAP2 immunofluorescence assay; conditions: cortical neurone
In short: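 Rat E17 embryonic cortical neurons cultured 17 days, treated 48 h; then 5 μg/mL Hoechst 33342 and 10 μM propidium iodide for 30 min at 37 °C, PBS wash, 4% paraformaldehyde fixation. Fluorescence read on plate reader and by camera imaging; MAP2 immunofluorescence imaged; Triton X-100 (2%) control; mean % PI uptake from three wells per condition.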

[24] = Antiproliferative activity against human Gli4F11 cells after 48 to 72 hrs by MTT assay

Row | IC50 (A-431) [µM] | IC50 (MDA-MB-231) [µM] | IC50 (MDA-MB-435) [µM] | IC50 (DU-145) [µM] | Structure (SMILES) | Ki [1] [µM] | IC50 [2] [µM] | IC50 [3] [µM] | IC50 [4] [µM] | IC50 (C6 [5]) [µM] | IC50 (SNB-75 [6]) [µM] | IC50 [7] [µM] | Ki [8] [µM] | Ki [9] [µM] | Ki (SNB-75 [10]) [µM] | Ki (C6 [11]) [µM] | Ki [12] [µM] | Ki (SNB-75 [13]) [µM] | Ki (C6 [14]) [µM] | Ki [15] [µM] | Ki [16] [µM] | other results
1 | 1.34 | 9.81 | 4.69 | > 100 | CC1(C)O[C@@H]2[C@H](O1)[C@@H](Nc1cccc3ccccc13)[P@](=O)(c1ccccc1)O[C@@H]2[C@H]1COC(C)(C)O1 | 0.036 | > 100 | 6.87 | > 100 | 5.74 | 3.41 | 2.33 | 0.031 | 0.016 | 0.124 | 0.126 | 0.042 | 0.1 | 0.3 | 0.022 | 0.1 | Ki (SNB-75 [17]): 0.06 µM; Ki (C6 [18]): 0.077 µM; Ki [19]: 0.29 µM; Ki [20]: 0.046 µM; Activity [21]: Toxic; Activity [22]: Toxic; Activity [23]: Toxic
2 | > 100 | > 100 | > 100 | > 100 | CC[P@@]1(=O)O[C@H]([C@H]2COC(C)(C)O2)[C@@H]2OC(C)(C)O[C@@H]2[C@@H]1O | 0.194 | > 100 | > 100 | > 100 | 8.66 | 4.92 | 2.5 | 0.1 | 0.064 | 0.019 | 0.027 | 0.438 | 0.066 | 0.047 | 0.239 | 1.05 | Ki (SNB-75 [17]): 0.027 µM; Ki (C6 [18]): 0.025 µM; IC50 [24]: 3.8 µM
